Results reported in ChEMBL document CHEMBL5058577, “EUbOPEN Chemogenomics Library 2 (Multiplex)” (2022).

Tested on: U2OS
Experiment: Multiplex assay against U2OS
Type: toxicity, cell-based
Conditions: human
Method in brief: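 Live cells were stained at seeding with Hoechst33342, BioTracker Green Microtubule Cytoskeleton Dye, MitoTracker Red and Annexin V Alexa Fluor 680. Following compound addition, they were imaged on a CQ1 microscope at 37°C and 5% CO2 and gated by CellPathfinder machine learning into Hoechst high-intensity objects or normal cells, with normal cells split into healthy, pyknosed or fragmented nuclei and pyknosed cells into mitotic or apoptotic. Tubulin, mitochondrial-mass and membrane-permeability phenotypes are per cents of healthy-nucleus cells.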

[1] = 12 h, 1 µM, compound concentration 1 uM, replicate 1
[2] = 12 h, 1 µM, compound concentration 1 uM, replicate 2
[3] = 12 h, 10 µM, compound concentration 10 uM, replicate 1
[4] = 12 h, 10 µM, compound concentration 10 uM, replicate 2
[5] = 24 h, 1 µM, compound concentration 1 uM, replicate 1
[6] = 24 h, 1 µM, compound concentration 1 uM, replicate 2
[7] = 24 h, 10 µM, compound concentration 10 uM, replicate 1
[8] = 24 h, 10 µM, compound concentration 10 uM, replicate 2
[9] = 48 h, 1 µM, compound concentration 1 uM, replicate 1
[10] = 48 h, 1 µM, compound concentration 1 uM, replicate 2
[11] = 48 h, 10 µM, compound concentration 10 uM, replicate 1
[12] = 48 h, 10 µM, compound concentration 10 uM, replicate 2

In the case of `C[C@H](NC(=O)c1c(C(F)F)nn(C)c1Oc1cccc(C(F)(F)F)c1)c1ccc(C(=O)O)cc1` [PALUPIPRANT], the “Population Apoptotic (%)” value [1] is reported as 60%, the “Population Fragmented Nuclei (%)” value [1] is reported as 27% and the “Population Healthy Nuclei (%)” value [1] is reported as 63%. The “Population Hoechst High Intensity Objects (%)” value [1] was 3%, the “Population Membrane Permeable-Phenotype (%)” value [1] was 4% and the “Population Mitochondria Different-Phenotype (%)” value [1] was 1%. The “Population Mitotic Cells (%)” value [1] was 39%, the “Population Normal (%)” value [1] was 96% and the “Population Pyknosed Nuclei (%)” value [1] was 8%. For the same compound, the “Population Tubulin-Different-Phenotype (%)” value [1] was 1%, the “Total Cell Count” value [1] was 266 and the “Population Apoptotic (%)” value [2] was 91%. The “Population Fragmented Nuclei (%)” value [2] was 12%, the “Population Healthy Nuclei (%)” value [2] was 78% and the “Population Hoechst High Intensity Objects (%)” value [2] was 0%. The “Population Mitochondria Different-Phenotype (%)” value [2] was 0%, the “Population Mitotic Cells (%)” value [2] was 8% and the “Population Normal (%)” value [2] was 99%. The “Population Pyknosed Nuclei (%)” value [2] was 9%, the “Population Tubulin-Different-Phenotype (%)” value [2] was 2% and the “Total Cell Count” value [2] was 132. For the same compound, the “Population Apoptotic (%)” value [3] was 83%, the “Population Fragmented Nuclei (%)” value [3] was 28% and the “Population Healthy Nuclei (%)” value [3] was 62%. For the same compound, the “Population Hoechst High Intensity Objects (%)” value [3] was 3%, the “Population Membrane Permeable-Phenotype (%)” value [3] was 7% and the “Population Mitochondria Different-Phenotype (%)” value [3] was 4%. The “Population Mitotic Cells (%)” value [3] was 16%, the “Population Normal (%)” value [3] was 96% and the “Population Pyknosed Nuclei (%)” value [3] was 8%. The “Population Tubulin-Different-Phenotype (%)” value [3] was 5%, the “Total Cell Count” value [3] was 293 and the “Population Apoptotic (%)” value [4] was 100%. For the same compound, the “Population Fragmented Nuclei (%)” value [4] was 13%, the “Population Healthy Nuclei (%)” value [4] was 77% and the “Population Membrane Permeable-Phenotype (%)” value [4] was 5%. The “Population Mitochondria Different-Phenotype (%)” value [4] was 2%, the “Population Mitotic Cells (%)” value [4] was 0% and the “Population Tubulin-Different-Phenotype (%)” value [4] was 2%. For the same compound, the “Total Cell Count” value [4] was 117, the “Population Apoptotic (%)” value [5] was 87% and the “Population Fragmented Nuclei (%)” value [5] was 20%. The “Population Healthy Nuclei (%)” value [5] was 72%, the “Population Hoechst High Intensity Objects (%)” value [5] was 2% and the “Population Membrane Permeable-Phenotype (%)” value [5] was 4%. The “Population Mitochondria Different-Phenotype (%)” value [5] was 1%, the “Population Mitotic Cells (%)” value [5] was 12% and the “Population Normal (%)” value [5] was 97%. The “Population Pyknosed Nuclei (%)” value [5] was 7%, the “Population Tubulin-Different-Phenotype (%)” value [5] was 3% and the “Total Cell Count” value [5] was 316. The “Population Apoptotic (%)” value [6] was 94%, the “Population Fragmented Nuclei (%)” value [6] was 14% and the “Population Healthy Nuclei (%)” value [6] was 73%. For the same compound, the “Population Hoechst High Intensity Objects (%)” value [6] was 1%, the “Population Membrane Permeable-Phenotype (%)” value [6] was 5% and the “Population Mitochondria Different-Phenotype (%)” value [6] was 0%. For the same compound, the “Population Mitotic Cells (%)” value [6] was 5%, the “Population Normal (%)” value [6] was 98% and the “Population Pyknosed Nuclei (%)” value [6] was 11%. The “Population Tubulin-Different-Phenotype (%)” value [6] was 5%, the “Total Cell Count” value [6] was 147 and the “Population Apoptotic (%)” value [7] was 91%. The “Population Fragmented Nuclei (%)” value [7] was 18%, the “Population Healthy Nuclei (%)” value [7] was 74% and the “Population Hoechst High Intensity Objects (%)” value [7] was 2%. For the same compound, the “Population Membrane Permeable-Phenotype (%)” value [7] was 5%, the “Population Mitochondria Different-Phenotype (%)” value [7] was 3% and the “Population Mitotic Cells (%)” value [7] was 8%. The “Population Normal (%)” value [7] was 97%, the “Population Pyknosed Nuclei (%)” value [7] was 7% and the “Population Tubulin-Different-Phenotype (%)” value [7] was 1%. The “Total Cell Count” value [7] was 339, the “Population Fragmented Nuclei (%)” value [8] was 13% and the “Population Healthy Nuclei (%)” value [8] was 77%. For the same compound, the “Population Mitochondria Different-Phenotype (%)” value [8] was 1%, the “Population Pyknosed Nuclei (%)” value [8] was 8% and the “Population Tubulin-Different-Phenotype (%)” value [8] was 0%. For the same compound, the “Total Cell Count” value [8] was 139, the “Population Apoptotic (%)” value [9] was 82% and the “Population Fragmented Nuclei (%)” value [9] was 15%. The “Population Healthy Nuclei (%)” value [9] was 73%, the “Population Hoechst High Intensity Objects (%)” value [9] was 2% and the “Population Membrane Permeable-Phenotype (%)” value [9] was 3%. For the same compound, the “Population Mitochondria Different-Phenotype (%)” value [9] was 1%, the “Population Mitotic Cells (%)” value [9] was 17% and the “Population Normal (%)” value [9] was 97%. For the same compound, the “Population Pyknosed Nuclei (%)” value [9] was 11%, the “Population Tubulin-Different-Phenotype (%)” value [9] was 1% and the “Total Cell Count” value [9] was 426. For the same compound, the “Population Apoptotic (%)” value [10] was 92%, the “Population Healthy Nuclei (%)” value [10] was 70% and the “Population Hoechst High Intensity Objects (%)” value [10] was 0%. The “Population Mitochondria Different-Phenotype (%)” value [10] was 0%, the “Population Mitotic Cells (%)” value [10] was 7% and the “Population Normal (%)” value [10] was 99%. The “Population Pyknosed Nuclei (%)” value [10] was 13%, the “Population Tubulin-Different-Phenotype (%)” value [10] was 2% and the “Total Cell Count” value [10] was 207. For the same compound, the “Population Apoptotic (%)” value [11] was 91%, the “Population Fragmented Nuclei (%)” value [11] was 18% and the “Population Healthy Nuclei (%)” value [11] was 73%. For the same compound, the “Population Hoechst High Intensity Objects (%)” value [11] was 2%, the “Population Membrane Permeable-Phenotype (%)” value [11] was 5% and the “Population Mitochondria Different-Phenotype (%)” value [11] was 3%. The “Population Mitotic Cells (%)” value [11] was 8%, the “Population Normal (%)” value [11] was 97% and the “Population Pyknosed Nuclei (%)” value [11] was 7%. The “Population Tubulin-Different-Phenotype (%)” value [11] was 3%, the “Total Cell Count” value [11] was 463 and the “Population Apoptotic (%)” value [12] was 85%. For the same compound, the “Population Fragmented Nuclei (%)” value [12] was 14%, the “Population Healthy Nuclei (%)” value [12] was 79% and the “Population Hoechst High Intensity Objects (%)” value [12] was 1%. For the same compound, the “Population Membrane Permeable-Phenotype (%)” value [12] was 1%, the “Population Mitochondria Different-Phenotype (%)” value [12] was 1% and the “Population Mitotic Cells (%)” value [12] was 14%. The “Population Normal (%)” value [12] was 98%, the “Population Pyknosed Nuclei (%)” value [12] was 6% and the “Population Tubulin-Different-Phenotype (%)” value [12] was 0%. For the same compound, the “Total Cell Count” value [12] was 223.
